Assay results from different studies.
Compare with care: the assays were run in different laboratories.
Cell line: MDA-MB-231
Effect on: cell growth or viability

SMILES | technique | concentration | time | endpoint | result
O=C(C=Cc1ccccc1)Nc1cc(-c2ccnc(N3CCC(O)CC3)c2)ccn1 | MTT | 5 µM |  | inhibition | 80.3%
C[C@@H]1CC[C@@H]([C@](O)(CNCc2ccccc2)COCc2ccc(F)cc2)[C@H](OCc2ccc(F)cc2)C1 | MTT | 30 µM | 72 h | inhibition | 101%
Cc1c(Cc2ccccc2)c(=O)oc2c(C)c(OCC(=O)NN=Cc3ccccc3)ccc12 | MTT | 62.5 µg/mL |  | viability | 17.6%
C[C@@H]1CC[C@@H]([C@](C)(O)CNCc2ccccc2)[C@H](OCc2ccccc2)C1 | MTT | 10 µM | 72 h | inhibition | 76.8%
COc1cc2c3c(n(CCCNC(C)C)c(=O)c2cc1OC)-c1nc2c(cc1C3=O)OCO2 | MTS |  | 72 h | IC50 | 644 nM
CCc1c(C)c2ccc(OCc3nnc(S)n3N)c(C)c2oc1=O | MTT | 500 µg/mL |  | viability | 2.85%
C=C(C)[C@@H]1CC[C@@H](C)C[C@H]1OCc1ccccc1 | MTT | 10 µM | 72 h | inhibition | 21.9%
Cc1c(Cc2ccccc2)c(=O)oc2c(C)c(OCC(=O)NN=Cc3ccc(Cl)cc3)ccc12 | MTT | 250 µg/mL |  | viability | 21.2%
COc1cccc(CNC[C@@](C)(O)[C@@H]2CC[C@@H](C)C[C@H]2OCc2ccccc2)c1 | MTT | 30 µM | 72 h | inhibition | 95.3%
Cc1c(Cc2ccccc2)c(=O)oc2c(C)c(OCC(=O)NN=Cc3ccc([N+](=O)[O-])cc3)ccc12 | MTT | 125 µg/mL |  | viability | 23.7%
C#Cc1nc(C2=C(C)C(O)CC2)cs1 (centres unmarked) |  |  |  | CC50 | 3200 nM
C=C(COCc1ccc(F)cc1)[C@@H]1CC[C@@H](C)C[C@H]1OCc1ccc(F)cc1 | MTT | 30 µM | 72 h | inhibition | 25%
Nc1ccccc1NC(=O)c1ccc(CNC(=O)OCc2cccnc2)cc1 | MTT |  | 48 h | IC50 | 2930 nM
C=CCNC(=S)NNC(=O)COc1ccc2c(C)c(CC)c(=O)oc2c1C | MTT | 250 µg/mL |  | viability | 5.87%
Cc1cc(NC(=O)C=Cc2ccccc2)cc(-c2ccnc(N3CCOCC3)c2)c1 | MTT | 5 µM |  | inhibition | 17.7%
CCNC(=S)NNC(=O)COc1ccc2c(C)c(CC)c(=O)oc2c1C | MTT | 1000 µg/mL |  | viability | 4.73%
O=C(C=Cc1ccccc1)Nc1cc(-c2ccnc(N3CCOCC3)c2)ccn1 | MTT |  | 72 h | IC50 | 72.9 nM
C=CC(=O)c1cccnc1Nc1cc(C(F)(F)F)ccc1OC | SRB |  | 48 h | GI50 | 10500 nM
COc1ccc(CNC[C@](O)(COCc2ccc(F)cc2)[C@@H]2CC[C@@H](C)C[C@H]2OCc2ccc(F)cc2)cc1 | MTT | 30 µM | 72 h | inhibition | 99.4%
O=C(CCc1ccccc1)Nc1cc(-c2ccnc(N3CCC(O)CC3)c2)ccn1 | MTT | 5 µM |  | inhibition | 78.9%
